# From paper PMC3144758 (Bioorganic chemistry, 2010)
# Molecular target: Tip60 (Homo sapiens, UniProt Q92993)
# Assay: Radioactive HAT inhibition assay, Tip60
# Assay type: biochemical
# Outline: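 Recombinant Tip60 acetylates H4 N-terminal 20-mer peptide (100 μM) using [14C]acetyl-CoA (10 μM) at varied DMSO levels, 30 °C, in 50 mM HEPES pH 8.0, 0.1 mM EDTA, 50 μg/mL BSA, 1 mM DTT. Enzyme added after 5 min equilibration. Initial rates measured (<10% substrate consumed) by P81 filter binding, bicarbonate washes and scintillation. Readouts are fractional activity retained and IC50 (50% activity blocked). Runs at least twice.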
# Tip60, sequence (Q92993 whole entry): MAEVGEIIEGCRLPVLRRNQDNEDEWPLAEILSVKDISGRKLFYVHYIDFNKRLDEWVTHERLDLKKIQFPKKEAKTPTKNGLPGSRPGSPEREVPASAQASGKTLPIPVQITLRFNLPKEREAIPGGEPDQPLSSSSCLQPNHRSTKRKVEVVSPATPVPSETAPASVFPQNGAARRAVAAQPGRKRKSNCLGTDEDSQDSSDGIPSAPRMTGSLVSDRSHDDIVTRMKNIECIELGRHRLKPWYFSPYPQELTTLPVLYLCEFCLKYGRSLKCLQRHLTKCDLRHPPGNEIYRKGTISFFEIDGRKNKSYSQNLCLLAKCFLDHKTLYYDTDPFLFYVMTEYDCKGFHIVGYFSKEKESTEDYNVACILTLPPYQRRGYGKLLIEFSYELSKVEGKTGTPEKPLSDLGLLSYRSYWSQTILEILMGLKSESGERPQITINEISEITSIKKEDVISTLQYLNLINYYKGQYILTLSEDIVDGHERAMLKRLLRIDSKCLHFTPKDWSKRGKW
structure (smiles),measurement,setting,value
C[S+](C)[O-] [DMSO],IC50 of DMSO on Tip60 activity,"DMSO (v/v), H4-20 100 μM, [14C]acetyl-CoA 10 μM",37%
same,Retained activity of Tip60,at 30% of DMSO,90%
